Laboratory results: ChEMBL document CHEMBL1143594, “Selective estrogen receptor modulators in the ruthenocene series. Synthesis and biological behavior” (J Med Chem, 2005)

How the values were obtained:
[1] = molecular target: Estrogen receptor beta (Homo sapiens) (UniProt Q92731); test: Relative binding affinity for Estrogen receptor beta
[2] = Octanol-water partition coefficient (logP) of the compound measured by RP-HPLC; format: physicochemical
Outline: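 Reverse-phase HPLC capacity factors measured in an organic phase of 85%-60% methanol containing 0.25% octanol, against an aqueous phase of 0.15% n-decylamine in 0.02 M MOPS pH 7.4 made with octanol-saturated water. Extrapolated to 100% aqueous to give kNw. log Po/w = 0.13418 + 0.98452 log kNw.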

Sequence of Estrogen receptor beta (Homo sapiens) (Q92731 whole entry): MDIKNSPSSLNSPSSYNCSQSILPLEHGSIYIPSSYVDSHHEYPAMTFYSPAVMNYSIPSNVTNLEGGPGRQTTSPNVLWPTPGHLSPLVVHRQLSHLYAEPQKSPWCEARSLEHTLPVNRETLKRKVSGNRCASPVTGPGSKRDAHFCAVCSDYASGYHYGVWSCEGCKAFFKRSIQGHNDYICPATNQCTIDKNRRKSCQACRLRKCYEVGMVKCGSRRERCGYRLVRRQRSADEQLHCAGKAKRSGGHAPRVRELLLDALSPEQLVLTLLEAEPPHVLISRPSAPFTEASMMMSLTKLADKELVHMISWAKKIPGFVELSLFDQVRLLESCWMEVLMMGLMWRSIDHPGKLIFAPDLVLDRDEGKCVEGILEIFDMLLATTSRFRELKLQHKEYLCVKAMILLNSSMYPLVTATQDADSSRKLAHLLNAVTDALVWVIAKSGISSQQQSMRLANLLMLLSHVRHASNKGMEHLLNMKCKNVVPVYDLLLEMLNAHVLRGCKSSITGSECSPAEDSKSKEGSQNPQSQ

Row | Compound | relative binding affinity (RBA) [1] | logP [2]
1 | C[C@]12CC[C@@H]3c4ccc(O)cc4CC[C@H]3[C@@H]1CC[C@@H]2O [ESTRADIOL] | 100 | 3.5
2 | CC/C(=C(/c1ccc(O)cc1)c1ccc(OCCN(C)C)cc1)c1ccccc1 [listing 1 of 3 here] |  | 3.2
3 | CC/C(=C(/c1ccc(O)cc1)c1ccc(OCCN(C)C)cc1)c1ccccc1 [listing 2 of 3 here] |  | 3.4
4 | CC/C(=C(/c1ccc(O)cc1)c1ccc(OCCN(C)C)cc1)c1ccccc1 [listing 3 of 3 here] | 18.5 | 
